# Only some compounds are listed: those with a hit (about 2.3% of all), similar ones and a draw of the others.
# TRPC4 block – inhibitors of mouse TRPC4 channel, primary screen, Fluo4 calcium, HEK293 TRPC4beta/mu-opioid cells; Short transient receptor potential channel 4 (Mus musculus), Q9QUQ5; DAMGO-evoked Fluo4 calcium flux; stronger effect = lower value; B-score at 10 µM; 0.39% of 300,000 active;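 active = B-score over 3 SD under the library average, no early fluorescence shift, positive overall ratio signal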
#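 System: stable TRPC4beta/mu-opioid receptor HEK293 cells; Dosing: single-point compound dosing; Measured by: Fluo4 Ca2+ flux fluorescence; Read-out basis: per-well B score of integrated baseline-normalized Fluo4 ratio.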
# TRPC4 potent – positive allosteric modulators of TRPC4, primary screen, cell-based, mouse TRPC4beta, HEK293 mu-opioid, Fluo-4 calcium. 0.42% of 310,000 active. DAMGO EC20, Fluo-4 Ca2+ flux; stronger effect = higher value. AID 2227, 2009. Short transient receptor potential channel 4 (Mus musculus), Q9QUQ5. B-score at 10 µM;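 active = B-score of calcium response area above 5 SD of library B-scores, with initial fluorescence ratio within 5 SD of library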
# TRPC4 act – activators of mouse TRPC4 channel, primary screen, Fluo4 calcium, HEK293 TRPC4beta/mu-opioid cells; Fluo4 calcium fluorescence; stronger effect = higher value; B-score at 10 µM; Short transient receptor potential channel 4 (Mus musculus), Q9QUQ5; 0.49% of 310,000 active;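 active = B-score above 5 SD of library B-scores, and initial fluorescence ratio not above library mean plus 5 SD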;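 note: positive B-score marks a calcium rise read as TRPC4 activation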
#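 Material: HEK293 stable line with TRPC4beta plus mu-opioid receptor; technique: Fluo4 calcium-sensitive dye fluorescence, kinetic, 1 Hz baseline; timing: Fluo4 dye loading 45 min at room temperature, 110 s recording; controls: assay buffer as low control, maximal DAMGO as high control; read-out: integrated baseline-normalised fluorescence ratio, converted to per-well B score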
# TRPC6 activator – mouse TRPC6 channel activators, primary screen, cell-based, HEK293, membrane potential dye | 0.13% of 310,000 active | B-score at 10 µM | HEK293-TRPC6 membrane potential dye fluorescence; stronger effect = higher value;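 active = B-score of the integrated fluorescence ratio above library mean plus 3 SD, and starting fluorescence ratio within library mean plus 5 SD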;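 note: higher score means more depolarization so channel activation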
# Target sequence (Q61143 whole entry, looked up): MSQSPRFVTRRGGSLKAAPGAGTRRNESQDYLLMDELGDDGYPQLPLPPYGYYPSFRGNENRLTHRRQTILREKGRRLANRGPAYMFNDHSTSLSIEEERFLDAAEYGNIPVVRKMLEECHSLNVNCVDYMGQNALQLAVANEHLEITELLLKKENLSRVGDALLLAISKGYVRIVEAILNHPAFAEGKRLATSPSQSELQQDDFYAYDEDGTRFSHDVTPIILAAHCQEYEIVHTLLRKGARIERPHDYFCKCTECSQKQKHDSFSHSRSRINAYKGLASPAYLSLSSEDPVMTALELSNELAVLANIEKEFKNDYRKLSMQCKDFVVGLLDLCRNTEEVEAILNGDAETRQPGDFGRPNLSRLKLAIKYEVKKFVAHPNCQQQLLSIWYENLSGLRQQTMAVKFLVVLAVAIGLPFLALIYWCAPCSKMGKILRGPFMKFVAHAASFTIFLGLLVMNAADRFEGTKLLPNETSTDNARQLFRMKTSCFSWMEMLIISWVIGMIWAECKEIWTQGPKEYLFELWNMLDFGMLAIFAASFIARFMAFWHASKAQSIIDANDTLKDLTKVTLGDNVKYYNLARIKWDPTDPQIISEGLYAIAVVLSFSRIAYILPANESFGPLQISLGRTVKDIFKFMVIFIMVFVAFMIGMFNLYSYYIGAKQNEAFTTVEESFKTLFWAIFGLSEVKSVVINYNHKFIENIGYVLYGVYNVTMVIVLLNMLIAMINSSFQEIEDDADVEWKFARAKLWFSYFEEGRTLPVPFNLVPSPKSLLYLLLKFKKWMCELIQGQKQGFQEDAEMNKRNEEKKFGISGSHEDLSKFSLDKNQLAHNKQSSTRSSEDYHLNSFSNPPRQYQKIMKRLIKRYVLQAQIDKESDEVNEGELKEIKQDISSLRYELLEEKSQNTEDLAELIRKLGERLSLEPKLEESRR
# TRPC6 inhibitor – mouse TRPC6 channel inhibitors, primary screen, cell-based, HEK293, membrane potential dye. Short transient receptor potential channel 6 (Mus musculus), Q61143. ACh-evoked depolarization; stronger effect = lower value. B-score at 10 µM. 1.1% of 310,000 active. AID 2553, 2010;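 active = B-score under library mean minus 3 SD, initial fluorescence not abnormally high, positive integrated signal ratio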;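 note: B-score derived from integrated fluorescence ratio over the kinetic read; more negative B-score means stronger inhibition of depolarization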
# TRPC4 spec 2 – second check of whether TRPC6 inhibitors also affect mouse TRPC4 | shares compounds with TRPC6 inhibitor | HEK293 TRPC4/MOR, membrane potential dye fluorescence; channel activated by saturating DAMGO dose | inhibition, % at 10 µM | 42% of 920 active;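 active = compounds whose fluorescence signal differed from control wells by over 3 SD, either direction, in both duplicate plates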
# TRPC4 spec – mouse TRPC4 modulation by TRPC6 hits, confirmation, selectivity assay for TRPC6 inhibitor project, cell-based, HEK293 TRPC4/mu-opioid, membrane potential dye. shares compounds with TRPC6 inhibitor. AID 2777, 2010. membrane potential fluorescence. activity change, negative = inhibition, % at 10 µM. 61% of 920 active;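 active = rise or fall in signal beyond 3 SD of buffer-only wells in both replicate plates, either sign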;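 note: integrated kinetic ratio of fluorescence range over baseline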
# HEK293 MPD ctr 2-1 – nonspecific membrane potential effects, parental HEK293, confirmation, counter-screen for TRPC6 inhibitor project, cell-based, second counter screen. signal change vs control, % at 10 µM. AID 2779, 2010. shares compounds with TRPC6 inhibitor. 31% of 920 active. parental HEK293 membrane potential dye fluorescence; maximal acetylcholine challenge after compound addition;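 active = membrane potential signal moving either way by over 3 SD of the maximum-effect control, in both duplicate plates, meaning non-specific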
# HEK293 MPD ctr-1 – membrane potential modulation in parental HEK293, confirmation, counter-screen for TRPC6 inhibitor project, cell-based. parental HEK293 membrane potential dye fluorescence. 60% of 920 active. shares compounds with TRPC6 inhibitor. AID 2780, 2010. membrane potential signal change, % at 10 µM;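 active = membrane potential signal shifting up or down by more than 3 SD of buffer-only wells, on both duplicate plates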
# HEK293 MPD ctr-2 – parental HEK293 membrane potential modulation, confirmation, counter-screen for TRPC6 modulator project, cell-based. membrane potential signal change, % at 10 µM. shares compounds with TRPC6 inhibitor. membrane potential dye fluorescence. AID 488924, 2010. 51% of 2,400 active;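 active = membrane potential signal moves up or down beyond 5 SD from buffer-only wells, on both duplicate plates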
# HEK293 MPD ctr 2-2 – second check of TRPC6 modulator effects in parental HEK293 cells; 14% of 2,400 active; inhibition, % at 10 µM; membrane potential dye fluorescence; after compound, maximal acetylcholine stimulation; shares compounds with TRPC6 inhibitor;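 active = membrane potential signal drops by more than 5 SD from the mean control signal, in both duplicate plates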
# TRPC4 ctr mod – TRPC4 modulation by TRPC6 hit compounds, confirmation, selectivity assay for TRPC6 modulator project, cell-based, HEK293 TRPC4/mu-opioid, membrane potential dye, mouse; shares compounds with TRPC6 inhibitor; membrane potential fluorescence; percent change from control (negative = decrease, positive = increase), % at 10 µM; 69% of 2,400 active; AID 488927, 2010;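 active = membrane potential signal moved up or down beyond 5 SD of buffer control wells, in both duplicate plates, actives on both sides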
# TRPC4 ctr inh 2 – mouse TRPC4 off-target activity of TRPC6 modulators, second screen; AID 488928; 55% of 2,400 active; inhibition, % at 10 µM; shares compounds with TRPC6 inhibitor; HEK293 TRPC4/mu-opioid, membrane potential dye fluorescence; stimulated with maximal-effect DAMGO;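 active = drop in membrane potential signal beyond 5 SD of the control wells in both duplicate plates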;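 note: TRPC4 counter screen for TRPC6 hits run under conditions tuned for TRPC6 not TRPC4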
# TRPC6 inh conf – mouse TRPC6 channel inhibitors, confirmation, HEK293 cells, membrane potential dye, duplicate | shares compounds with TRPC6 inhibitor | ACh-evoked depolarization | inhibition, % at 10 µM | 43% of 3,300 active;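 active = fluorescence ratio falls more than 5 SD below the full-stimulation control mean, in both duplicate runs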;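 note: integrated fluorescence ratio of peak minus minimum over baseline after agonist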
# TRPC6 act confirm – mouse TRPC6 channel activators, confirmation, HEK293 cells, membrane potential dye, duplicate; 11% of 2,800 active; activation, % at 10 µM; HEK293-TRPC6 membrane potential dye fluorescence, FDSS; shares compounds with TRPC6 inhibitor;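 active = ratio signal rise beyond 5 SD above unstimulated control wells' mean, seen in both duplicate runs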
# Numbers stand for hits; – = inactive; · = not tested or not shown.
SMILES,TRPC4 block,TRPC4 potent,TRPC4 act,TRPC6 activator,TRPC6 inhibitor,HEK293 MPD ctr-2,HEK293 MPD ctr 2-2,TRPC4 ctr mod,TRPC4 ctr inh 2,TRPC6 inh conf,TRPC6 act confirm,others
COc1cccc(N2CCN(C(=O)CN3C(=O)NC(C)(c4ccc5ccccc5c4)C3=O)CC2)c1 (stereo not given),–,–,–,–,–,·,·,·,·,·,·,
CCOC(=O)c1c(CSc2ccccc2)n(C)c2ccc(O)c(CN3CCOCC3)c12,–,–,–,–,-5.5,–,–,–,55%,36%,–,
Cc1nn2c(NCCN(C)C)c3c(nc2c1-c1ccccc1)CCCC3,–,–,–,–,-7.26,-191.5%,–,-36.5%,51.5%,47.5%,–,
Cc1cc(OCC(=O)NC2CCN(Cc3ccccc3)CC2)c2c(C)cc(=O)oc2c1,–,–,–,–,-6.14,-82.0%,–,-26.0%,–,–,–,
Cc1ccc(CNS(=O)(=O)c2ccc3c(c2)CCN3C(=O)CCCC(=O)O)cc1,–,–,–,–,–,·,·,·,·,·,·,
C#CC[N+](C)(C)CCCCCCCCCCCC,–,–,–,–,-5.1,–,–,19%,45%,60%,·,
CCOC(=O)c1c(C)n(-c2ccccc2)c2ccc(O)cc12,–,–,–,–,–,·,·,·,·,·,·,
Cc1cc(C)n(C(=O)c2ccc([N+](=O)[O-])cc2Cl)n1,–,–,–,–,–,·,·,·,·,·,·,
CCC(=O)c1ccc(OCC(=O)Nc2cc(S(=O)(=O)N3CCCCC3)ccc2N2CCN(CC)CC2)cc1,–,–,–,–,–,·,·,·,·,·,·,
COc1ccc(S(=O)(=O)N(C)CC(=O)NCc2ccccn2)cc1,–,–,–,–,–,·,·,·,·,·,·,
O=C(NCC(=O)N1CCOCC1)c1ccc(Cl)cc1,–,–,–,–,-9.1,–,–,–,–,–,–,
COCCNc1c([N+](=O)[O-])c(=O)n(-c2ccccc2)c2ccccc12,–,–,–,–,–,·,·,·,·,·,·,
CCN(CC)CCN(C(=O)c1ccc(Br)s1)c1nc2cc3c(cc2s1)OCCO3,–,–,–,–,–,·,·,·,·,·,·,
O=C(c1ccc(Br)cc1)c1sc(N2CCOCC2)nc1-c1ccccc1,–,–,–,–,–,·,·,·,·,·,·,
Cc1cc(C)cc(-n2c(C)cc(/C=N/NC(=O)CSc3ncccn3)c2C)c1,–,–,–,–,-9.9,·,·,·,·,–,–,TRPC4 spec 2=–;TRPC4 spec=–;HEK293 MPD ctr 2-1=–;HEK293 MPD ctr-1=–
CC1CCN(C(=O)CN(Cc2ccccc2)S(C)(=O)=O)CC1,–,–,–,–,–,·,·,·,·,·,·,
CCOc1cccc(C(=O)Nc2cc(-c3nn4c(C)nnc4s3)ccc2C)c1,–,–,–,–,–,·,·,·,·,·,·,
CCCCN(C(=O)Cn1nnc2ccccc21)C(C(=O)NCCOC)c1ccc(OC)cc1 (stereo not given),–,–,–,–,–,·,·,·,·,·,·,
COc1ccc(OC)c(S(=O)(=O)N2CCN(CC(O)COc3ccccc3)CC2)c1 (stereo not given),–,–,–,–,–,·,·,·,·,·,·,
Cc1[nH]nc(SCC(=O)Nc2ccc(C#N)cc2)c1[N+](=O)[O-],–,–,–,–,–,·,·,·,·,·,·,
C=CCc1ccccc1OCC(O)CN1CCN(c2ccc(OC)cc2)CC1 (stereo not given),–,–,–,–,-5.3,–,–,–,54%,60%,–,
CCCCN(CCCC)CC(O)CN(c1cc([N+](=O)[O-])ccc1OC)S(=O)(=O)c1ccccc1 (stereo not given),–,–,–,–,-10,·,·,·,·,67%,–,TRPC4 spec 2=28%;TRPC4 spec=–;HEK293 MPD ctr 2-1=–;HEK293 MPD ctr-1=0.2%
O=C(c1cccn2c(=O)c3ccccc3nc12)N1CCN(Cc2ccc3c(c2)OCO3)CC1,–,–,–,–,–,·,·,·,·,·,·,
Nc1nc(Nc2ccc(Cl)cc2)nc2ccccc12,–,–,–,–,-12,-163%,90%,-36%,88%,84%,–,
CSCCC(=O)N1CC[C@@H](N2CCN(c3ccccc3F)CC2)[C@H](O)C1,–,–,–,–,–,·,·,·,·,·,·,
SMILES,TRPC4 block,TRPC4 potent,TRPC4 act,TRPC6 activator,TRPC6 inhibitor,HEK293 MPD ctr-2,HEK293 MPD ctr 2-2,TRPC4 ctr mod,TRPC4 ctr inh 2,TRPC6 inh conf,TRPC6 act confirm,others
CCOC(=O)C1=C(C)N(C)C(=S)NC1c1ccccc1Cl (stereo not given),–,–,–,–,–,·,·,·,·,·,·,
CC(C)(C)c1ccc(C(=O)OCCN2CCCCC2)cc1,–,–,–,13,–,128%,–,26%,56%,–,66%,
CC(=O)N1CC23C=CC(CC2CC12CCCCCC2)O3 (stereo not given),–,–,–,–,–,·,·,·,·,·,·,
O=C(c1cccn2c(=O)c3cc(Cl)ccc3nc12)N1CCN(Cc2ccc3c(c2)OCO3)CC1,–,–,–,–,-7.45,·,·,·,·,–,–,TRPC4 spec 2=–;TRPC4 spec=–;HEK293 MPD ctr 2-1=–;HEK293 MPD ctr-1=–
O=[N+]([O-])c1ccccc1S(=O)(=O)N1CCCC(C(F)(F)F)C1 (stereo not given),–,–,–,–,-5.1,–,–,–,–,–,–,
CC1(c2nnc(-c3ccccc3)o2)CC(c2ccc([N+](=O)[O-])cc2)=NO1 (stereo not given),–,–,–,–,–,·,·,·,·,·,·,
CN(C)/C=C/C(=O)c1ccc(Oc2ccccc2)cc1,–,–,–,–,–,·,·,·,·,·,·,
